Experimental findings from ChEMBL document CHEMBL4002598, “Fusaric acid and analogues as Gram-negative bacterial quorum sensing inhibitors” (Eur J Med Chem, 2017) are described below.

Each structure is given as a SMILES string. Values after ≈ are worked out from the molar mass of the structure shown. Active and inactive are the calls of the source. The rule behind the calls is not given here.

The term IC50 denotes the concentration that gives 50% inhibition.

Data set [1] can be described thus: Inhibition of LuxR-dependent quorum sensing activity in Escherichia coli harboring reporter plasmid LuxI-GFP assessed as reduction in 3-oxo-C6-HSL-induced GFP expression measured every 15 mins for 14 hrs by fluorescence assay. In outline: (§1)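 luxI-gfp E. coli reporter grown 16 h at 37 °C, shaking 180 rpm, then diluted to OD450 0.1 in BT minimal medium with 10% A10, 0.5% glucose and 0.5% Casamino Acids. 3-oxo-C6-HSL added at 10 nM final. Compounds run in triplicate as 2-fold dilutions from 100 μg/ml. GFP (ex 485/em 535) and OD450 read every 15 min for 14 h at 34 °C. IC50 taken from GFP curves.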

In another data set the test system is Saccharomyces cerevisiae. Put plainly: Inhibition of yeast Pma1 at 100 uM preincubated for 30 mins by spectrophotometric method. The method in brief: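 Pma1 purified from Saccharomyces cerevisiae plasma membrane, 0.5 µg per reaction. Enzyme preincubated 30 min at room temperature with 100 µM compound. Reaction buffer: 5 mM ATP, 10 mM MgSO4, 50 mM KNO3, 5 mM NaN3, 3.5 mM molybdate, 20 mM MES-KOH pH 5.9. Run 30 min, then stopped with acidic molybdate/ascorbate/SDS. Released phosphate read at 860 nm after arsenite-citrate treatment (Baginski method).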

Data set [2] concerns Pseudomonas aeruginosa. In words: Inhibition of LasR-dependent quorum sensing activity in Pseudomonas aeruginosa harboring reporter plasmid lasB-GFP assessed as reduction in GFP expression up to 100 ug/ml measured every 15 mins for 14 hrs by fluorescence assay. In outline: (§2)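 P. aeruginosa lasB-gfp and rhlA-gfp reporters, grown 16 h at 37 °C with shaking, then diluted to OD450 0.1 in BT minimal medium (10% A10, 0.5% glucose, 0.5% Casamino Acids). No added signal molecule. Fluorescence at 485/535 nm and growth monitored every 15 min for 14 h at 34 °C. Concentrations up to 100 µg/ml.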

Data set [3] addresses T1, HTH-type quorum-sensing regulator RhlR (Pseudomonas aeruginosa (strain ATCC 15692 / PAO1 / 1C / PRS 101 / LMG12228)) (UniProt P54292).
T1 sequence (whole entry): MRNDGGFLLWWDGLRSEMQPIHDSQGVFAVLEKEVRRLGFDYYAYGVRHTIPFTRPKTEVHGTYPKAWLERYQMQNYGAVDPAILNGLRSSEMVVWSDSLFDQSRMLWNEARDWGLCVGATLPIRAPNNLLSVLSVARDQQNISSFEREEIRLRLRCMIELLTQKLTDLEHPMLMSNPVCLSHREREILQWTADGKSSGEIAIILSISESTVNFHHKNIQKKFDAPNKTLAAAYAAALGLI
In words: Inhibition of RhlR-dependent quorum sensing activity in Pseudomonas aeruginosa harboring reporter plasmid rhlA-gfp assessed as reduction in GFP expression up to 100 ug/ml measured every 15 mins for 14 hrs by fluorescence assay. In outline: as §2

For data set [4], the system named is Escherichia coli. In words: Inhibition of LuxR-dependent quorum sensing activity in Escherichia coli harboring reporter plasmid LuxI-GFP assessed as reduction in 3-oxo-C6-HSL-induced GFP expression at 6.2 to 50 ug/ml measured every 15 mins for 14 hrs by fluorescence assay.
For data set [5], the system named is Escherichia coli. In words: Growth inhibition of Escherichia coli at 0.39 to 100 ug/ml. In outline: as §1
Data set [6] relates to Pseudomonas aeruginosa. In words: Inhibition of LasR-dependent quorum sensing activity in Pseudomonas aeruginosa harboring reporter plasmid lasB-GFP assessed as reduction in GFP expression at >125 ug/ml measured every 15 mins for 14 hrs by fluorescence assay. The method in brief: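 P. aeruginosa lasB-gfp monitor: 16 h overnight culture (37 °C, 180 rpm) diluted to OD450 0.1 in BT minimal medium plus 10% A10, 0.5% glucose, 0.5% Casamino Acids. No signal molecule added. GFP at ex 485/em 535 nm with growth, every 15 min over 14 h at 34 °C. Triplicate, 2-fold dilutions from 1000 μg/ml.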

Data set [7] concerns Escherichia coli. Put plainly: Inhibition of LuxR-dependent quorum sensing activity in Escherichia coli harboring reporter plasmid LuxI-GFP assessed as reduction in 3-oxo-C6-HSL-induced GFP expression up to 100 ug/ml measured every 15 mins for 14 hrs by fluorescence assay. In outline:
as §1

Data set [8] relates to Pseudomonas aeruginosa. In words: Growth inhibition of Pseudomonas aeruginosa at >125 ug/ml.
The subject of data set [9] is Escherichia coli. In words: Inhibition of LuxR-dependent quorum sensing activity in Escherichia coli harboring reporter plasmid LuxI-GFP assessed as reduction in 3-oxo-C6-HSL-induced GFP expression at 3.1 ug/ml measured every 15 mins for 14 hrs by fluorescence assay. In outline: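 E. coli luxI-gfp monitor: overnight culture 16 h, 37 °C, 180 rpm, diluted to OD450 0.1 in BT minimal medium with 10% A10, 0.5% glucose, 0.5% Casamino Acids. Signal 3-oxo-C6-HSL at 10 nM final. GFP read at ex 485/em 535 nm and OD450 every 15 min, 14 h, 34 °C. Triplicate, 2-fold dilutions from 100 μg/ml.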

Data set [10] concerns Escherichia coli. Put plainly: Growth inhibition of Escherichia coli at 6.2 to 100 ug/ml. In outline: (§3)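 E. coli luxI-gfp reporter: overnight culture 16 h, 37 °C, 180 rpm, diluted to OD450 0.1 in BT minimal medium with 10% A10, 0.5% glucose, 0.5% Casamino Acids. 3-oxo-C6-HSL at 10 nM final. Growth read as OD450 every 15 min over 14 h at 34 °C alongside GFP. Triplicate, 2-fold dilutions from 100 μg/ml.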

For data set [11], the system named is Escherichia coli. In words: Growth inhibition of Escherichia coli at 3.13 ug/ml. The method in brief:
as §3

Data set [12] is described as follows: Inhibition of quorum sensing system in Agrobacterium tumefaciens harboring traG-LacZ reporter fusion measured after 4 hrs by beta-galactosidase reporter gene assay. For orientation: In a reporter assay the amount or activity of a reporter protein is the signal.

Consider `CCCCc1ccc(C(=O)OCC)nc1`, for which the 50% inhibitory concentration (IC50) in [1] is 55 µg/mL (≈ 265 µM). Also, the inhibition result (in the data set on Saccharomyces cerevisiae; in the data set on Pseudomonas aeruginosa [2]; in data set [3]) was “inactive” throughout. Besides, the inhibition entry in the data set on Escherichia coli [4] was “Active”. Moreover, in the data set with Escherichia coli [5], the “growth inhibition (GI)” value is on record as “Non-Toxic”.
Take `COC(=O)c1ccc(Br)cn1`: in the data set on Pseudomonas aeruginosa [6], the inhibition entry is “Active”. Also, the inhibition entry (in the data set on Saccharomyces cerevisiae; in the data set with Escherichia coli [7]; in the data set on Pseudomonas aeruginosa [2]; in data set [3]) was “inactive” in each case. Also, in the data set with Pseudomonas aeruginosa [8], the “growth inhibition (GI)” value is recorded as “Non-Toxic”.
On to `CCCCc1ccc(C(=O)O)nc1` [FUSARIC ACID], for which, in the data set with Escherichia coli [9], the inhibition result was “Active”. The inhibition entry (in the data set with Saccharomyces cerevisiae; with Pseudomonas aeruginosa [2]; in [3]) was “inactive” in each case. Moreover, the “growth inhibition (GI)” value with Escherichia coli [10] was “Toxic”; in the data set on Escherichia coli [11], “Non-Toxic”.
Turning to `O=[N+]([O-])c1cc[n+]([O-])cc1`, the IC50 in data set [12] was 171 µM.
